Mcl1-Bid inh: disrupts binding of human Mcl-1 to Bid peptide; Q07820; TR-FRET Mcl-1/Bid-Dy647 peptide binding, 1536-well; AID 1021; 220,000 tested, 0.97% active; inhibition, % at 21.7 µM;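 active = compounds that cut the binding signal by more than half at the single screening dose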;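 also: His-tagged Mcl-1 with europium anti-His antibody binding Bid BH3 peptide; 0% = Mcl-1 plus peptide wells and 100% = peptide-only wells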
Target sequence (Q07820 whole entry, looked up): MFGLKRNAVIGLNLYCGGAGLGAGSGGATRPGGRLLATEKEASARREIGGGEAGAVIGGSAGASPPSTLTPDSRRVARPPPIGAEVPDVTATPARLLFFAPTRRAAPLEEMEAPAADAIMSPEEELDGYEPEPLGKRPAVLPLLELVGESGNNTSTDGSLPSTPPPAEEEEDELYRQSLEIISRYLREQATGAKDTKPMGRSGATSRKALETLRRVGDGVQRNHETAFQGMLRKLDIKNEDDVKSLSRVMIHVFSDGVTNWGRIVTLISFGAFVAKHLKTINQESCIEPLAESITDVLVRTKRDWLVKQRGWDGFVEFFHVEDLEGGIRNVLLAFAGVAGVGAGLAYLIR
Calb biofilm kill: mixture kills Candida albicans biofilm cells; C. albicans biofilm persisters + clotrimazole, fluorescence viability; primary screen in compound mixtures of four per well; AID 1242; inhibition, % at 7.6 µM; 120,000 tested, 0.02% active;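 active = inhibition above 30.3% in the primary screen of four-compound pools, then above 30% when the compound was retested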;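 also: compounds exposed to preformed 24 h biofilms for 48 h; 0% = untreated biofilm control and 100% = clotrimazole plus chlorhexidine kill blank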
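Assay system: C. albicans biofilms / Medium: RPMI/MOPS medium, pH 7.0 / Schedule: biofilm formation 24 h, compound exposure 48 h, 37 °C / Measured by: Alamar Blue fluorescence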
Bim-Mcl-1: human Bim-Mcl-1 interaction inhibition; Q07820; Bead-based flow cytometry, Bim peptide-Mcl-1 binding; inhibition, % at 10 µM; 190,000 tested, 0.1% active; AID 1009; in the data active = inhibition above about 40%;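 also: 0% = no compound tracer wells and 100% = peptide blocker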
Calpain2 inh: inhibitors of pig calpain II. purified calpain II, fluorogenic peptide substrate, 30 min. inhibition, % at 16 µM. 220,000 tested, 0.37% active;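 active = inhibition above about 50%, limit read from the data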
Mcl1 Noxa PPI: Mcl-1/Noxa interaction inhibition. 220,000 tested, 1.5% active. inhibition, % at 21.7 µM. TR-FRET Mcl-1/Noxa peptide binding, 2 h. AID 1022;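 active = compounds that cut the protein-peptide binding signal by more than 50% relative to plate controls in a single-dose test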;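 also: His-tagged Mcl-1 with rhodamine Noxa BH3 peptide and terbium anti-His antibody; 0% = Mcl-1 plus Noxa peptide wells and 100% = peptide-only wells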
Arbovirus inh: arbovirus infection inhibition | 200,000 tested, 0.37% active | arbovirus infection cell-based antiviral screen | inhibition, % at 10 µM | AID 1251; in the data active = inhibition above about 30%
An asterisk follows results filed as active; i = inactive; / = not tested or not shown. Most compounds without a hit are left out; they make up all but 2.8% or so of the library.

SMILES | Mcl1-Bid inh | Calb biofilm kill | Bim-Mcl-1 | Calpain2 inh | Mcl1 Noxa PPI | Arbovirus inh
Fc1ccccc1COc1ccc2ccccc2c1CNc1nn[nH]n1 | -19 | 20 | -2 | -17 | -41 | 31*
CSCC[C@@H](Nc1nc(-c2ccccc2)nc2c1oc1ccccc12)C(=O)O | 60* | / | -2 | -18 | 27 | 17
COc1ccc(C(=O)Nc2ncc3c(n2)CC(c2ccco2)CC3=O)cc1 (stereo not drawn) | -25 | / | 1 | 5 | 52* | -11
CC(=O)OCC1OC(n2ncc(=O)n(Cc3ccccc3)c2=O)C(OC(C)=O)C1OC(C)=O (stereo not drawn) | -8 | 12 | 0 | -9 | 18 | -5
COc1nnc(-c2ccc(N3CCCCC3)c(NC(C)=O)c2)c2ccccc12 | -30 | / | -3 | 18 | 14 | -2
CCOC(=O)c1[nH]c(C)c(CN(C(C)=O)c2ccc(OCC)cc2)c1C | -44 | 20 | 0 | 12 | 7 | -19
COc1ccc(C(=O)N2CCN(C3CCN(Cc4ccccc4)CC3)CC2)cc1OC | 58* | / | 1 | -47 | 23 | 0
COc1c(/C=N/NC(=O)c2ccncc2)c(CCN(C)C(C)=O)cc2c1OCO2 | -2 | 16 | / | 8 | 17 | /
Cc1ccc(S(=O)(=O)/N=C2/C=C(Sc3ncn[nH]3)C(=O)c3ccccc32)cc1 | 65* | 19 | -7 | -18 | 98* | -44
CCOC(=O)c1ccc(Nc2c(OCC)c(=O)c2=O)cc1 | -8 | 20 | / | 16 | -2 | /
CC(=O)NC1(C(F)(F)F)C(=O)Nc2c1c(=O)[nH]c(=O)n2Cc1ccco1 (stereo not drawn) | -9 | / | -1 | -8 | -6 | 7
CC[n+]1ccccc1/C=C/c1ccc(N(C)C)cc1 | -5 | 5 | -3 | -7 | -108 | 0
O=C(/C=C/c1cccc(Br)c1)N1CCN(c2cccc(C(F)(F)F)c2)CC1 | -11 | 4 | -26 | 13 | 1 | 13
Cc1cccc(C2NC(c3cccc(C)c3)C([N+](=O)[O-])C(C)(C)C2[N+](=O)[O-])c1 (stereo not drawn) | 2 | 16 | -1 | 25 | 10 | 28
COc1cc(NC(=O)c2cccnc2)ccc1-c1cc2ccccc2oc1=O | 20 | 4 | -1 | -109 | 51* | -3
CC(NCc1ccccc1)C1COc2ccccc2O1 (stereo not drawn) | 60* | / | -3 | -14 | / | 0
COc1ccccc1NC(=O)CSc1nnc(CCC(=O)Nc2ccccc2F)n1C | -12 | -11 | / | -1 | 8 | /
CCCOc1ccc(-c2c(C(=O)N/N=C/c3ccc(OCC)cc3)nnn2-c2nonc2N)cc1 | -22 | 3 | -5 | -348 | -1 | -13
Cc1sc(NC(=O)c2cccs2)nc1-c1ccccc1 | 37 | / | -7 | 7 | -10 | 4
CCn1cc(C(=O)NCc2cccs2)c(=O)c2cc(S(=O)(=O)N3CCOCC3)ccc21 | 51* | 1 | / | 8 | 20 | /
COc1ccc(NC(=O)c2ccc(S(=O)(=O)N(C)c3ccccc3)cc2)cn1 | -63 | 18 | / | -11 | -24 | /
COc1ccc2[nH]c(C)c(CCNC(=S)Nc3cc(C)cc(C)c3)c2c1 | -15 | 6 | -2 | -15 | 4 | -4
O=C(O)CCNC1CCCCC1 | -10 | 18 | / | -11 | 17 | /
CCCCn1c(NCc2ccc3c(c2)OCO3)nc2ccccc21 | -8 | 16 | 0 | 32 | 66* | -2
O=C(CN1C(=O)NC(c2ccccc2)(c2ccccc2)C1=O)Nc1ccc2[nH]c(=O)[nH]c2c1 | -33 | 24 | / | -33 | 64* | /
SMILES | Mcl1-Bid inh | Calb biofilm kill | Bim-Mcl-1 | Calpain2 inh | Mcl1 Noxa PPI | Arbovirus inh
CN=c1scc(-c2ccccc2F)n1/N=C/c1ccc(O)c(O)c1O | -38 | 12 | -1 | -4 | 58* | -7
Cc1ccc(Cl)c(OCC(=O)OCC(=O)NC2CCCc3ccccc32)c1 (stereo not drawn) | -17 | 16 | -2 | -11 | 2 | -3
NC(N)=N/N=C/c1ccc(Cl)c(Cl)c1 | -15 | 0 | / | -7 | -1 | /
CC(C)(O[C@@H]1O[C@H](CO)[C@@H](O)[C@H](O)[C@H]1O)[C@H]1Cc2cc3ccc(=O)oc3cc2O1 | -11 | 9 | 0 | i | 23 | 30*
CC(C)Sc1ncc(S(=O)(=O)c2ccccc2)c(=O)[nH]1 | 1 | 29 | -2 | -1 | 22 | 5
CCOC(=O)C(=CNc1cc(C(F)(F)F)ccc1N1CCOCC1)C(=O)OCC | -1 | 21 | / | -24 | -4 | /
COc1cccc(NC(=O)C2CCC(CNS(=O)(=O)c3cccs3)CC2)c1 (stereo not drawn) | -23 | 0 | 3 | 12 | -4 | -10
O=C1c2cccnc2C(Nc2ccccc2)N1Cc1ccco1 (stereo not drawn) | 60* | / | -3 | -7 | 60* | 6
C/C(=N/NC(=O)CN1CCN(Cc2ccccc2Cl)CC1)c1ccco1 | -18 | 19 | / | -17 | -17 | /
CC(C)S(=O)(=O)C1=NSC2=NC(=O)/C(=C\c3ccc(-c4ccccc4)o3)C(=N)N21 | 3 | 25 | 4 | -35 | 22 | 33*
COc1ccccc1/C=c1\sc2nc(-c3ccccc3OC)nn2c1=O | -4 | / | -1 | -64 | -2 | 6
CCOC(=O)CSc1nnc(-c2cc(OC)c(OC)c(OC)c2)o1 | -34 | 12 | 0 | 0 | 4 | -4
CCN(CC)C(=O)C(=O)c1cccn1-c1c(Cl)cccc1C#N | -9 | 11 | 0 | 18 | 5 | 12
COCCSc1nnc(NC(=O)C2CCCCC2)s1 | 1 | / | -4 | 12 | 14 | 32*
COc1ccc(-c2csc(Nc3ccc(S(=O)(=O)Nc4cc(C)on4)cc3)n2)cc1 | -27 | 13 | 1 | 24 | 22 | 30*
CCN(CC)CCn1c2ccccc2c2nc3ccc([N+](=O)[O-])cc3cc21 | -10 | 14 | / | -5 | 11 | /
CC(=O)Nc1cccc(NC(=O)c2cc(-c3cccnc3)nc3ccc(Br)cc23)c1 | 16 | / | -5 | -40 | 1 | 10
COC(=O)c1scc(C)c1NS(=O)(=O)c1ccc(NC(C)=O)cc1 | 9 | 21 | / | 10 | -6 | /
CCOc1ccc2nc(NC(=O)/C=C/c3ccc4c(c3)OCO4)sc2c1 | 60* | 10 | 0 | 13 | 56* | -14
CC(C(=O)Nc1ccccc1-c1ccccc1)N1CCN(S(=O)(=O)c2ccccc2)CC1 (stereo not drawn) | 6 | 30 | 0 | 17 | 2 | 61*
O=C(O)C1Nc2c(C(=O)N3CCOCC3)cccc2C2C=CCC12 (stereo not drawn) | 5 | / | 6 | -33 | 80* | -5
Cc1ccc2c(c1C)NC(C(=O)O)C1CC=CC21 (stereo not drawn) | 96* | / | 1 | -58 | 99* | 16
